The source of these data is ChEMBL document CHEMBL5678805, “Intermittent administration of MEK inhibitor GDC-0973 plus PI3K inhibitor GDC-0941 triggers robust apoptosis and tumor growth inhibition” (Cancer Res, 2012).

The source made the active and inactive calls. The rule behind the calls is not given here. Where only a bound is given, the exact number is not on record here.

For test [1], the system named is NCI-H2122. The experiment in a line: Antitumor activity against human NCI-H2122 cells xenografted in mouse assessed as tumor growth inhibition at 15 mg/kg, po administered every third day for 21 days. Format: functional. As to conditions: NCI-H2122, 504 h, time 21 day, read-out: TGI. A digest of the protocol:
(§1)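 Dosing was oral, every third day (Q3D) across 21 days, with single agents or the MEK plus PI3K combination in NCI-H2122 xenograft mice. Tumor volume was calculated as (L×W×W)/2 from caliper measurements. %TGI was derived from fitted-curve AUC per day relative to vehicle, with body weight monitored.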

Test [2] concerns 888-mel. The experiment in a line: Inhibition of S6 phosphorylation in human 888-mel cells incubated for 24 hrs in presence of 4-(2-(1H-indazol-4-yl)-6-((4-(methylsulfonyl)piperazin-1-yl)methyl)thieno[3,2-d]pyrimidin-4-yl)morpholine by immunoblotting analysis. Format: cell-based.
Test [3] concerns A2058. The experiment in a line: Antitumor activity against human A2058 cells harboring BRAF V600E/PTEN deletion mutant xenografted in mouse assessed as suppression of ERK phosphorylation at 15 mg/kg, po administered every third day for 21 days and measured after 72 hrs post dose by Western blot analysis. Format: functional, organism-based. As to conditions: time 576.0 hrs.
In test [4] the target is Fibroblast growth factor receptor 1 (Homo sapiens, UniProt P11362). The experiment in a line: Inhibition of FGFR1 (unknown origin).
Test [5] concerns NCI-H2122. In words: Antitumor activity against human NCI-H2122 cells xenografted in mouse assessed as tumor growth inhibition at 15 mg/kg, po administered every third day for 21 days in presence of 4-(2-(1H-indazol-4-yl)-6-((4-(methylsulfonyl)piperazin-1-yl)methyl)thieno[3,2-d]pyrimidin-4-yl)morpholine. The format is functional. The following applies: NCI-H2122, 504 h, time 21 day, read-out: TGI. An outline of the steps: as §1

The test system of test [6] is 888-mel. In words: Inhibition of PI3K/MEK signaling pathway in human 888-mel cells assessed as decrease in AKT phosphorylation by incubated for 24 hrs by Western blot analysis. The format is cell-based.
A further test deals with A-375. The experiment in a line: Antitumor activity against human A-375 cells harboring BRAF V600E/CDKN2A E61 mutant xenografted in mouse assessed as tumor growth inhibition at 5 mg/kg, po. Format: functional. The following applies: A-375, read-out: TGI. A digest of the protocol: (§2)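 Mice carrying human tumor xenografts dosed orally once daily for 21 consecutive days. Tumor volume measured by calipers as (L×W×W)/2. %TGI = 100×[1 − AUC(treatment/day)/AUC(vehicle/day)], using the area under the fitted growth curve relative to vehicle.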

The next test relates to NCI-H69. In words: Antitumor activity against human NCI-H69 cells harboring RBI E748/PK3CA G106_R108/TP53 E171 mutant xenografted in mouse assessed as tumor growth inhibition at 10 mg/kg, po. The format is functional. As to conditions: read-out: TGI. A digest of the protocol:
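Human tumor xenografts in mice were dosed orally at the indicated mg/kg. Tumor volume was measured with calipers as (L×W×W)/2. %TGI = 100 × [1 − (AUC treatment/d)/(AUC vehicle/d)], using the area under the fitted tumor-growth curve per day for each dose group relative to vehicle.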

Another test has as its system HCT-116. In words: Antitumor activity against human HCT-116 cells harboring KRAS G13D/PIK3CA […]/CTNNB1 S45del/CDKN2A G23fs mutant xenografted in mouse assessed as tumor growth inhibition at 5 mg/kg, po. As to conditions: read-out: TGI. Format: functional. An outline of the steps:
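Single-agent dose ranging in human tumor xenograft mice at 2.5, 5 or 10 mg/kg oral. Tumor volume was measured by caliper as (L×W×W)/2. %TGI = 100×[1 − AUC(treatment/d)/AUC(vehicle/d)] from the fitted growth curve per dose group, relative to vehicle.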

In test [7] the target is Serine/threonine-protein kinase Nek3 (Homo sapiens, UniProt P51956). The experiment in a line: Inhibition of NEK3 (unknown origin).
The target of test [8] is Tyrosine-protein kinase Fes/Fps (Homo sapiens, UniProt P07332). In words: Inhibition of Fes (unknown origin).
The subject of test [9] is NCI-H2122. In words: Antitumor activity against human NCI-H2122 cells xenografted in mouse assessed as tumor growth inhibition at 20 mg/kg, po administered once a day for 21 days in presence of 4-(2-(1H-indazol-4-yl)-6-((4-(methylsulfonyl)piperazin-1-yl)methyl)thieno[3,2-d]pyrimidin-4-yl)morpholine. The format is functional. The following applies: NCI-H2122, 504 h, time 21 day, read-out: TGI. A digest of the protocol: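 Mice bearing NCI-H2122 xenografts were given MEK inhibitor, PI3K inhibitor, or both, orally once daily for 21 consecutive days at the doses labeled. Caliper tumor volumes were calculated as (L×W×W)/2. %TGI was derived from the AUC of the fitted growth curve per day relative to vehicle.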

The target of test [10] is Serine/threonine-protein kinase 24 (Homo sapiens, UniProt Q9Y6E0). The experiment in a line: Inhibition of STK24 (unknown origin).
In test [11] the test system is A2058. In words: Antitumor activity against human A2058 cells harboring BRAF V600E/PTEN deletion mutant xenografted in mouse assessed as increase in Bim level at 15 mg/kg, po administered every third day for 21 days and measured after 72 hrs post dose in presence of 4-(2-(1H-indazol-4-yl)-6-((4-(methylsulfonyl)piperazin-1-yl)methyl)thieno[3,2-d]pyrimidin-4-yl)morpholine by Western blot analysis. Format: functional, organism-based. The following applies: time 576.0 hrs.

Test [12] has as its system A2058. The experiment in a line: Antitumor activity against human A2058 cells harboring BRAF V600E/PTEN deletion mutant xenografted in mouse assessed as suppression of AKT phosphorylation at 15 mg/kg, po administered every third day for 21 days and measured after 72 hrs post dose in presence of 4-(2-(1H-indazol-4-yl)-6-((4-(methylsulfonyl)piperazin-1-yl)methyl)thieno[3,2-d]pyrimidin-4-yl)morpholine by Western blot analysis. The format is functional, organism-based. As to conditions: time 576.0 hrs.

The test system of test [13] is A2058. The experiment in a line: Antitumor activity against human A2058 cells harboring BRAF V600E/PTEN deletion mutant xenografted in mouse assessed as increase in BimL level at 15 mg/kg, po administered every third day for 21 days and measured after 8 hrs post dose by Western blot analysis. As to conditions: time 512.0 hrs. Format: functional, organism-based.
Test [14] deals with A2058. In words: Antitumor activity against human A2058 cells harboring BRAF V600E/PTEN L112Q/V175/TP53 V274F mutant xenografted in mouse assessed as tumor growth inhibition at 10 mg/kg, po. The format is functional. As to conditions: read-out: TGI. An outline of the steps: as §2
The target of a further test is Aurora kinase A (Homo sapiens, UniProt O14965). The experiment in a line: Inhibition of AuroraA (unknown origin).
In another test the target is Focal adhesion kinase 1 (Homo sapiens, UniProt Q05397). In words: Inhibition of FAK (unknown origin).
The test system of test [15] is 888-mel. In words: Inhibition of ERK phosphorylation in human 888-mel cells incubated for 24 hrs in presence of 4-(2-(1H-indazol-4-yl)-6-((4-(methylsulfonyl)piperazin-1-yl)methyl)thieno[3,2-d]pyrimidin-4-yl)morpholine by immunoblotting analysis. The format is cell-based.
In test [16] the target is Dual specificity mitogen-activated protein kinase kinase 4 (Homo sapiens, UniProt P45985). In words: Inhibition of MKK4 (unknown origin).
For another test, the system named is DLD-1. The experiment in a line: Antitumor activity against human DLD-1 cells xenografted in mouse assessed as tumor growth inhibition at 15 mg/kg, po administered once a day for 21 days. Format: functional. The following applies: DLD-1, 504 h, time 21 day, read-out: TGI. A digest of the protocol:
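Human tumor xenografts in mice. Drugs given orally, as single agents or combined with the PI3K inhibitor. Schedules were daily (QD) or every third day (Q3D) over 21 days. Tumor volume was measured by caliper as (L×W×W)/2. %TGI = 100×[1 − AUC(treatment/d)/AUC(vehicle/d)] from fitted growth curves, with group means. Tumor lysates were immunoblotted for pS6.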

Sequence of Tyrosine-protein kinase Fes/Fps (P07332 whole entry): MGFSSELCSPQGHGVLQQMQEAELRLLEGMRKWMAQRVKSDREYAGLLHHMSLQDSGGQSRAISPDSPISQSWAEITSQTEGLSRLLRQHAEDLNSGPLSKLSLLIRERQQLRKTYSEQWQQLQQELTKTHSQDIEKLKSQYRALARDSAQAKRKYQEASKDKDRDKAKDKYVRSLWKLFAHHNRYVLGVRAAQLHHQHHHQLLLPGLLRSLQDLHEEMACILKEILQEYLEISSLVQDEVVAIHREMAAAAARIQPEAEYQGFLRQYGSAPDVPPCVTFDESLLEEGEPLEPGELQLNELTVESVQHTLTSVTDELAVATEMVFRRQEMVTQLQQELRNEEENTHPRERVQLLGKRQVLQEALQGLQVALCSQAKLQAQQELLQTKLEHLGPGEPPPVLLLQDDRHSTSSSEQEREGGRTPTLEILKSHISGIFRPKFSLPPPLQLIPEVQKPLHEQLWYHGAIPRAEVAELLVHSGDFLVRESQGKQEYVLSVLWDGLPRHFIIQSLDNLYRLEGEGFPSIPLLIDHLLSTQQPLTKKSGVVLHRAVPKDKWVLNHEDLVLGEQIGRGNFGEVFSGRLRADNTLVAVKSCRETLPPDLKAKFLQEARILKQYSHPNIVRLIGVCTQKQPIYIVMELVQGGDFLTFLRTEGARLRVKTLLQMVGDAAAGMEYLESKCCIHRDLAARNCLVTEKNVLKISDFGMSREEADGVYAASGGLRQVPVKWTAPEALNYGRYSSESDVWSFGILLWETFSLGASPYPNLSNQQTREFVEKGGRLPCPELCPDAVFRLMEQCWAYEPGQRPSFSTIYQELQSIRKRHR
Sequence of Focal adhesion kinase 1 (Q05397 whole entry): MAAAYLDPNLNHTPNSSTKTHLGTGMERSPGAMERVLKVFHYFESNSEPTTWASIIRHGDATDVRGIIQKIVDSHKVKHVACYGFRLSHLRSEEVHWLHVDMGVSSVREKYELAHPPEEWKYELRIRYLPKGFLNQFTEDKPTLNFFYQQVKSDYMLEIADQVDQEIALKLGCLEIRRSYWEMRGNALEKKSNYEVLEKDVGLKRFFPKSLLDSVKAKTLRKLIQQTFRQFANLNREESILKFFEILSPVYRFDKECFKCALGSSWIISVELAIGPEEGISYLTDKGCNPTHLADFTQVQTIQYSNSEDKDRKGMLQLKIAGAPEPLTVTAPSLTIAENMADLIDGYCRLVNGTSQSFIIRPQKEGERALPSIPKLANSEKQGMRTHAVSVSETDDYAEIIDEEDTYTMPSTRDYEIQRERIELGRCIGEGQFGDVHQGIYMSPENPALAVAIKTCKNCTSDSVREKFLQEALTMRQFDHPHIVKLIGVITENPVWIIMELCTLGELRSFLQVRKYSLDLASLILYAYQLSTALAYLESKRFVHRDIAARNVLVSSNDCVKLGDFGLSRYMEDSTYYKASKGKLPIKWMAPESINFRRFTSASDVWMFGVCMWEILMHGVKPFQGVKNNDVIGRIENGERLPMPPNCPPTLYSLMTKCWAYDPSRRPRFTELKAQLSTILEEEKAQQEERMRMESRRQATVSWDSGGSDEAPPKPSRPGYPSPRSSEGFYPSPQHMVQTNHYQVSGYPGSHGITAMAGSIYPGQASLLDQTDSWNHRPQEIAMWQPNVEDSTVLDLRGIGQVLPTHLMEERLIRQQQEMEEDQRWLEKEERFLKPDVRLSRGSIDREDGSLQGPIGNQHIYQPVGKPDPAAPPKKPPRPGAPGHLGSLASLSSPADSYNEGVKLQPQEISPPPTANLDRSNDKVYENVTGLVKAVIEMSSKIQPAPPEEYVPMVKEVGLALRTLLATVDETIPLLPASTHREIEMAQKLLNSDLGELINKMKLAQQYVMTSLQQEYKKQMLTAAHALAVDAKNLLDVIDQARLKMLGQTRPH
Sequence of Fibroblast growth factor receptor 1 (P11362 whole entry): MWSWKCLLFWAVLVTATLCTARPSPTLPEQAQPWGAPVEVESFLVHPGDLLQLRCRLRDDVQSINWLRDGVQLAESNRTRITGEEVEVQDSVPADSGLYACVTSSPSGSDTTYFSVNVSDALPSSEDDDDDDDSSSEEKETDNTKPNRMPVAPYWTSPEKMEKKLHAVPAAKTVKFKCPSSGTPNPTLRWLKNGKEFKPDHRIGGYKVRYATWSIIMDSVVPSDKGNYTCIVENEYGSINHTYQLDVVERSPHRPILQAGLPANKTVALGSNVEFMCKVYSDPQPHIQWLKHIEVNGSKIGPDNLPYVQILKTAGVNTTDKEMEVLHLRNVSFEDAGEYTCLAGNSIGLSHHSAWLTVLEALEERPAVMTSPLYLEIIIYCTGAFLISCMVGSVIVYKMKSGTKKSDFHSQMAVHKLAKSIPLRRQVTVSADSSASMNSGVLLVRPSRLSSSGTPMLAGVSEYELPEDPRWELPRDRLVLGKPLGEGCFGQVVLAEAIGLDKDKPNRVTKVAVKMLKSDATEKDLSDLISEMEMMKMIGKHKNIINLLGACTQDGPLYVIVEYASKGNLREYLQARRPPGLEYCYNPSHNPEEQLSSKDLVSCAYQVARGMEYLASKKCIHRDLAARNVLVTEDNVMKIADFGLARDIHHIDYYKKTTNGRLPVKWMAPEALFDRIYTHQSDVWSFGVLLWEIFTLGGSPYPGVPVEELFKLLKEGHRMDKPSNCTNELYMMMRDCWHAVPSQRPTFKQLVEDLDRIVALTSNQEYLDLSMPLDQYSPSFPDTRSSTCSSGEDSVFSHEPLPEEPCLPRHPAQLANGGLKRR
Sequence of Aurora kinase A (O14965 whole entry): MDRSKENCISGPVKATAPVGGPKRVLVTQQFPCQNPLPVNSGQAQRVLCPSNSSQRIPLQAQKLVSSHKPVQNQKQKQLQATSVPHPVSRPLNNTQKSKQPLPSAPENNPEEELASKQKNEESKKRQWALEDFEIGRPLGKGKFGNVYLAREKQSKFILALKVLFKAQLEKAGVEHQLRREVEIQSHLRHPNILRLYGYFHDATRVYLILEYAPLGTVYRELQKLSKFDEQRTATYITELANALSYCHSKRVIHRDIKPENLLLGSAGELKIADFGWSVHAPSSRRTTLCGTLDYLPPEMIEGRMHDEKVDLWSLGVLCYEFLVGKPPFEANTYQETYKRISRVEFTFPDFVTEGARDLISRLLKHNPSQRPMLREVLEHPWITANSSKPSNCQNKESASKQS
Sequence of Dual specificity mitogen-activated protein kinase kinase 4 (P45985 whole entry): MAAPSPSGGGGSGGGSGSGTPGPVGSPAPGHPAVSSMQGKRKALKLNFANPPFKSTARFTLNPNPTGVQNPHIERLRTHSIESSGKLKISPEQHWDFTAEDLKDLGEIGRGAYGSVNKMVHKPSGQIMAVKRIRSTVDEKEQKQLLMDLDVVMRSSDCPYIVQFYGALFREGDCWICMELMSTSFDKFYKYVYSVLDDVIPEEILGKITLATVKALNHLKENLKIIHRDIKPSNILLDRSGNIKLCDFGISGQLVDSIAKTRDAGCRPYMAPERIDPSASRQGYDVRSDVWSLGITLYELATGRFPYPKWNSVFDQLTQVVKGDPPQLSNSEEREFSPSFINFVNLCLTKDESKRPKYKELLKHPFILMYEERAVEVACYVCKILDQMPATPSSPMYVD
Sequence of Serine/threonine-protein kinase 24 (Q9Y6E0 whole entry): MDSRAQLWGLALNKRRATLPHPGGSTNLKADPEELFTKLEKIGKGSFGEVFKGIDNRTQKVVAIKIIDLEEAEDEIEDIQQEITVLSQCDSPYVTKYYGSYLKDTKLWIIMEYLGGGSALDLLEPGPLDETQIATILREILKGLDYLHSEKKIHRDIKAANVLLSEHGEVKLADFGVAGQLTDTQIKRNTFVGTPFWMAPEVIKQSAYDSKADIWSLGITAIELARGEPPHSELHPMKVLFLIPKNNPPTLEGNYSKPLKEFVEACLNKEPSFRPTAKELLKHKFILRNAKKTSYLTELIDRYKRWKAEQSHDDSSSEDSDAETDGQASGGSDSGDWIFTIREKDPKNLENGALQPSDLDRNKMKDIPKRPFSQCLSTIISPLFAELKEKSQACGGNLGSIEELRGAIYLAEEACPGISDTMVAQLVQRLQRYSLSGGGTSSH
Sequence of Serine/threonine-protein kinase Nek3 (P51956 whole entry): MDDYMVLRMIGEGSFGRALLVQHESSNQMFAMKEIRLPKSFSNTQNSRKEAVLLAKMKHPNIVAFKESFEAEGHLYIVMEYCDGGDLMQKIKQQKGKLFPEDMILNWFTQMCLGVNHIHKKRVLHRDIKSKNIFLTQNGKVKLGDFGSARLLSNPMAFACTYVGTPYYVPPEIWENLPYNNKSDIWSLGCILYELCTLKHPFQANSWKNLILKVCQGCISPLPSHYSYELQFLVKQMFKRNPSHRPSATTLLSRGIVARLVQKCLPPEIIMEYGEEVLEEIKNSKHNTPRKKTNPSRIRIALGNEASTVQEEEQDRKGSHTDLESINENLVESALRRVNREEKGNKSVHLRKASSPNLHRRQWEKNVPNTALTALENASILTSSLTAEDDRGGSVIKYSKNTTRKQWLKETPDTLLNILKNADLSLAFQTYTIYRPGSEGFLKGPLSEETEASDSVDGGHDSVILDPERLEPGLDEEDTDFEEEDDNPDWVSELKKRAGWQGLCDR

Consider `O=C(c1ccc(F)c(F)c1Nc1ccc(I)cc1F)N1CC(O)([C@@H]2CCCCN2)C1` [COBIMETINIB], for which the figures for the inhibition in vivo at 15 mg/kg in the test on NCI-H2122 [1], in the test with NCI-H2122 [5] and in the test with DLD-1 were 71%, 156% and 2%, respectively. For the same molecule, the inhibition entry with 888-mel [2], in the test with 888-mel [6] and in the test with 888-mel [15] was “Active” each time. Also, the outcome with A2058 [3], with A2058 [11], in the test on A2058 [12] and in the test with A2058 [13] was Active. Moreover, the IC50 (in test [4]; in [7]; in test [8]; in [10]; on Aurora kinase A; against Focal adhesion kinase 1) was above 10 µM in each case. The molecule further gave a 50% inhibitory concentration (IC50) in [16] above 10 µM. For the same molecule, the inhibition in vivo at 5 mg/kg with A-375 is 120%; in the test with HCT-116, 68.7%. Besides, the figures for the inhibition in vivo at 10 mg/kg in the test on NCI-H69 and in the test on A2058 [14] were 38% and 47.3%, respectively. The inhibition in vivo at 20 mg/kg in the test with NCI-H2122 [9] came to 87%.
